A selection: hits, their analogues and other compounds. The true share with any hit is near 4%.
GPR7 antagonist: GPR7 receptor antagonists, primary screen, cell-based, fluorescence, single concentration | Neuropeptides B/W receptor type 1 (Homo sapiens), P48145 | GPR7-expressing cells, fluorescence antagonist assay | inhibition, % at 4.4 µM | 1.1% of 290,000 active; in the data active means inhibition above about 16%, passing the limit was not always enough;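 further: cells stimulated with the agonist NPW; 0% = agonist with vehicle and 100% = vehicle without agonist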
Target sequence (P48145 whole entry, looked up): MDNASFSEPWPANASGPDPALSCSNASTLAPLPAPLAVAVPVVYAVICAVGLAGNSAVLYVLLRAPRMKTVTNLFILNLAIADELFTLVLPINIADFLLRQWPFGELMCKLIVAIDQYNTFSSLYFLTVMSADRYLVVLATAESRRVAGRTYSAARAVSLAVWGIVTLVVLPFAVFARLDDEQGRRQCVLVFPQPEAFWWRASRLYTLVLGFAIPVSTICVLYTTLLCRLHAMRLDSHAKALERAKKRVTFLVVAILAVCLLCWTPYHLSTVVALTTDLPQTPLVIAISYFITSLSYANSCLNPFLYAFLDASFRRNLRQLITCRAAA
DAGLB inhibitor: DAGLB lipase inhibitors, primary screen, biochemical, fluorescence, HTS. Diacylglycerol lipase-beta (Homo sapiens), Q8NCG7. HEK293T DAGLB membrane lysate, EnzChek fluorogenic substrate. inhibition, % at 5.17 µM. 0.059% of 340,000 active. AID 504411, 2011; in the data active means inhibition above about 34%;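 further: 0% = enzyme with vehicle and 100% = wells lacking enzyme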
TAAR1 antagonist: human TAAR1 antagonists, primary screen, Fluo-8 calcium fluorescence, CHO RD-HGA16 cells | Trace amine-associated receptor 1 (Homo sapiens), Q96RJ0 | antagonist | inhibition, % at 3 µM | 1.5% of 360,000 active | AID 624466, 2012;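 active means inhibition above a per-plate cutoff, the mean inhibition of test compounds on that plate plus 3 SD, cut at about 49% in these data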;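 further: 0% = DMSO plus EC80 beta-PEA response and 100% = DMSO alone without agonist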
Target sequence (Q96RJ0 whole entry, looked up): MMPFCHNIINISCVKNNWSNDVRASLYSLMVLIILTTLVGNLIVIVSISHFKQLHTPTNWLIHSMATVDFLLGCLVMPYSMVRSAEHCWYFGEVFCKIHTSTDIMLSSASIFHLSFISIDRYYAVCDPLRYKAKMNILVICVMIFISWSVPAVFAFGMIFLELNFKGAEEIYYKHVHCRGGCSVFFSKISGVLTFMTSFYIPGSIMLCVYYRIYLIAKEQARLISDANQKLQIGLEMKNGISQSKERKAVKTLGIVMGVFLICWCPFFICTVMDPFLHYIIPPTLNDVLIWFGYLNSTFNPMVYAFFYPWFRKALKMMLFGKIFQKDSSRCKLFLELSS
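Test system: CHO RD-HGA16 cells bearing hTAAR1 | Reagent: β-PEA, EC80 | Compound dosing: 3 µM, single point | Schedule: Dye loading 75 min at 37 °C, then 30 min room temperature | Signal: Calcium fluorescence with Fluo-8 | Evaluation: Percent inhibition of PEA-evoked calcium signal, max/basal emission ratio | Control set: DMSO-only wells and EC80 β-PEA-stimulated wells | Repeats: Singlicate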
TAAR1 ag: human TAAR1 agonists, primary screen, Fluo-8 calcium fluorescence, CHO RD-HGA16 cells; Trace amine-associated receptor 1 (Homo sapiens), Q96RJ0; vehicle wells 0%, saturating PEA agonist 100%; activation, % at 3 µM; 0.99% of 360,000 active;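 active means activation above the mean activation of all test compounds in the run plus 3 SD, cut at about 38% in these data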
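Test system: RD-HGA16 (CHO) cells co-expressing Gα16 and hTAAR1; dosing: one-point dosing at 3 µM (nominal); timing: 17-24 h seeding, 75 min 37 °C dye, 30 min RT; signal: kinetic Fluo-8 calcium fluorescence; read-out basis: % activation relative to PEA EC100 response; controls: DMSO and PEA EC100; replicates: n 1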
MPTP inh: mitochondrial permeability transition pore inhibitors, primary screen, biochemical, isolated mouse mitochondria, absorbance | Ca2+ swelling absorbance, 30 min | 1.4% of 360,000 active | inhibition, % at 10 µM | AID 602449, 2012;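 active means inhibition of 50% or more, scaled per plate between neutral and stimulator controls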;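 further: 0% = DMSO wells given calcium and 100% = 1 mM EGTA wells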
MPTP counter: fluorescence retest of MPTP screen hits in isolated mitochondria, single concentration; shares compounds with MPTP inh; membrane potential, Rhodamine 123 fluorescence; inhibition, % at 10 µM; 78% of 5,000 active; AID 624504, 2012; in the data active means inhibition above about 22%;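 further: 0% = DMSO vehicle and 100% = positive control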
MPTP abs DR: mitochondrial permeability transition pore inhibitors, dose response, biochemical, absorbance, uHTS hits; IC50, µM; shares compounds with MPTP inh; isolated mitochondria swelling; 58% of 780 active; in the data active means IC50 below about 20 µM
MPTP counter DR: fluorescent counter-screen in isolated mitochondria, dose response, counter-screen for MPTP inhibitor project, biochemical, fluorescence, uHTS hits. isolated mitochondria counterscreen, fluorescence read-out. IC50, µM. shares compounds with MPTP inh. 49% of 780 active; in the data active means IC50 below about 80 µM
* hit, by the source's call; i = inactive; . = not tested or not shown.

SMILES | GPR7 antagonist | DAGLB inhibitor | TAAR1 antagonist | TAAR1 ag | MPTP inh | MPTP counter | others
N#C/C(=C(/O)COC(=O)c1ccccc1O)c1nc2ccccc2s1 | -6.3 | 1.1 | 7.5 | 8.6 | 100.1* | 93.6*
Cc1ccc(NC(=O)/C=C/c2cccc(C(F)(F)F)c2)cc1 | -2.9 | -6.9 | 10.7 | -2.1 | 17.0 | .
Nc1nc(C23CC4CCC(CC(C4)C2)C3)cs1 | -4.8 | -1.8 | -2.2 | 23.9 | 64.3* | -4.4 | MPTP abs DR=i;MPTP counter DR=>80
COc1cccc(/C=C2/CCC(CN(C)C)C2=O)c1 (stereo unspecified) | . | -4.9 | -9.9 | 0.0 | -3.1 | .
CC(C)(C)c1ccc(Oc2ccc(NC(=O)c3cccs3)cn2)cc1 | -10.2 | -8.4 | 15.8 | 3.9 | 54.0* | 44.2*
O=C(Nc1ccccc1)Nc1nnc(SCc2ccc(Cl)cc2)s1 | -15.6 | 0.2 | 6.4 | 10.2 | 85.5* | 33.5*
CCc1nc2c(OCC3COc4ccccc4O3)cccn2c1N(C)C(=O)c1cccc(OC)c1 (stereo unspecified) | . | . | -8.0 | 1.5 | -0.6 | .
COC(=O)c1cc2c(c3c4cc(C)ccc4n(S(=O)(=O)c4ccc(OC)cc4)c13)C(=O)N(Cc1ccccc1)C2 | . | . | -13.8 | -0.3 | . | .
CCN(CC)S(=O)(=O)c1ccc(Oc2ccc(S(=O)(=O)N(CC)CC)cc2)cc1 | -7.9 | -1.7 | 5.8 | 7.7 | 96.8* | 89.1*
COc1ccc(S(=O)(=O)N2CCC[C@H]2C(=O)N2CCC[C@H]2C(=O)N(C)Cc2ccccc2)cc1C | . | . | -20.6 | -0.5 | -1.6 | .
CN(C)c1nn(C(=O)Nc2cccc(C(F)(F)F)c2)cc1-c1ccccc1 | -2.6 | 1.7 | 5.5 | 17.4 | 90.4* | 100.7*
O=c1c2c(nc3c(-c4cccc(Br)c4)c[nH]n13)CCCC2 | -14.8 | -2.4 | 18.0 | -1.8 | 58.4* | 72.8*
COc1cccc(NC(=O)CCc2nnc3ccc(N4CCN(c5cccc(OC)c5)CC4)nn23)c1 | -6.9 | 1.7 | . | . | -0.4 | .
O=[N+]([O-])c1cccc(/C=N\N=C2c3ccccc3-c3ccccc32)c1O | 6.4 | 1.6 | -7.7 | -0.7 | 103.7* | 6.7
CNC(=O)C1Cc2c(-c3ccc4c(c3)OCO4)ccnc2O1 (stereo unspecified) | . | . | -23.3 | -0.3 | 0.5 | .
N#Cc1ccc(C2=NC(C(F)(F)F)(C(F)(F)F)c3c(n(Cc4ccco4)c(=O)[nH]c3=O)N2)cc1 | -14.7 | 10.4 | 4.3 | 6.2 | 83.9* | 84.2*
C/C=C/c1ccc(OCC(O)CNCC(c2ccc(OC)cc2)N(C)C)c(OC)c1 (stereo unspecified) | 1.8 | -3.0 | 1.0 | -2.5 | -1.4 | .
CC(C)N(C(=S)Nc1cccc(C(F)(F)F)c1)C(C)c1ccccn1 (stereo unspecified) | -3.7 | 0.5 | 7.0 | 6.5 | 92.4* | 83.3*
Oc1ccc(Cl)cc1Cc1cc(Cl)ccc1O | 35.4* | -0.7 | 20.1 | 3.0 | 86.4* | 86.5*
Cc1ccc(-n2nnnc2SCC(=O)Nc2ccc(N3CCN(C)CC3)cc2)c(C)c1 | -1.2 | 0.5 | 5.7 | 16.1 | -0.8 | .
O=C1C=CC(=O)N1CCCCCCCCCCN1C(=O)C=CC1=O | . | 1.8 | 8.9 | 25.6 | 7.3 | .
COc1ccc(NC(=S)NC(NC(C)=O)C(Cl)(Cl)Cl)c([N+](=O)[O-])c1 (stereo unspecified) | -2.8 | 1.8 | -4.4 | 0.3 | 4.3 | .
Cc1nn(-c2ccccc2)nc1C(=O)Nc1ccccc1C(=O)NCC1CC1 | . | . | -6.8 | 3.2 | . | .
COc1cc(OC)cc(C(=O)Nc2cccc3cccnc23)c1 | 4.7 | -7.1 | -15.5 | 0.0 | 1.3 | .
Cc1ccc(C)c(NC(=S)NC(NC(=O)OCc2ccccc2)C(Cl)(Cl)Cl)c1 (stereo unspecified) | -0.1 | -1.2 | -1.5 | 3.4 | 94.9* | 82.8*
SMILES | GPR7 antagonist | DAGLB inhibitor | TAAR1 antagonist | TAAR1 ag | MPTP inh | MPTP counter | others
CC1(C)C(=O)OC(c2cc(Br)ccc2O)C(C)(C)C1=O (stereo unspecified) | -19.9 | -6.5 | 1.9 | 3.2 | 82.2* | 89.2*
Cc1cc(C)c2nc(N(CCCN(C)C)C(=O)C3=COCCO3)sc2c1 | . | -1.4 | -0.1 | 8.1 | 61.3* | -15.7 | MPTP abs DR=11.8*;MPTP counter DR=>80
O=C(NCCN1C(=O)S/C(=C\c2ccc(Cl)c(Cl)c2)C1=O)c1ccc2c(c1)C(=O)N(Cc1ccncc1)C2=O | -4.3 | -1.5 | 13.9 | 8.8 | 56.2* | 20.5*
COc1cccc(CN(C)C[C@@H]2OCc3cnnn3CCCC(=O)N([C@@H](C)CO)C[C@H]2C)c1 | . | 0.6 | 11.4 | 1.4 | 0.8 | .
Cn1ncc2c(NCCO)nc(Cl)nc21 | . | 0.9 | 2.1 | 1.7 | 0.5 | .
CCCCn1c(NC(=O)c2ccc(Br)o2)c(S(=O)(=O)c2ccccc2)c2nc3ccccc3nc21 | 3.5 | 5.2 | 5.3 | 4.7 | 77.9* | 77.5*
N/C(=N\c1nc2ccccc2o1)NC(=O)c1ccccc1F | -1.7 | -5.9 | 20.5 | 16.8 | 0.8 | .
O=C(/C=C/c1ccc([N+](=O)[O-])cc1)Nc1ncc([N+](=O)[O-])s1 | -4.7 | 4.3 | 25.5 | 12.4 | 83.0* | 62.7*
O=C(CCl)NC1(C(=O)O)CCCC1 | . | 1.5 | -0.4 | 1.2 | -1.3 | .
CC(=O)N1CCC(C(=O)N2c3ccccc3N=C(c3ccc4c(c3)OCO4)C2C(=O)NCc2ccccc2)CC1 (stereo unspecified) | . | . | -5.0 | 0.3 | -1.1 | .
CCCn1c(=S)[nH]c2cc(C(=O)N3CCc4ccccc43)ccc2c1=O | -4.1 | -1.7 | 7.8 | 17.8 | 60.1* | 47.8*
COC(=O)c1scc(C)c1NC(=O)c1ccc(Cl)cc1 | -15.9 | -3.5 | . | . | -0.4 | .
COc1ccc(-c2cnc(C(O)c3ccc(OC)c(F)c3)[nH]2)cc1 (stereo unspecified) | . | . | 1.2 | 0.9 | -0.7 | .
CC(=O)N(\C=C/C=C/C=C1\Sc2ccccc2C1=O)c1ccccc1 | -10.3 | 16.3 | 8.9 | 9.9 | 61.8* | 62.4*
CCOC(=O)c1sc(NC(=O)c2cc(-c3ccccc3C)nc3ccccc23)c(C#N)c1C | 11.1 | -0.3 | -4.7 | 15.1 | 111.6* | 87.2*
CN1CCN(S(=O)(=O)c2cccc(C(=O)N(C)Cc3cccs3)c2)CC1 | . | -0.9 | -12.3 | 6.5 | -1.3 | .
CC(C)(C)c1ccc(C(=O)OC/C(O)=C(\C#N)c2nc3ccccc3s2)cc1 | -5.1 | 6.2 | 3.3 | 6.1 | 97.2* | 70.2*
COc1cccc(-c2cc(CNC(=O)[C@H]3O[C@@H](n4cnc(C(N)=O)n4)[C@H](O)[C@@H]3O)no2)c1 | . | . | -42.0 | 2.8 | . | .
